Non-standard residues stand in square brackets, D forms with d. Residues, ends and D or L forms follow the SMILES beside them. *: point of attachment. Dolaproine = CO[C@@H]([C@@H]1CCCN1)[C@@H](C)C(=O)O; Dil = CC[C@H](C)[C@H](NC)[C@@H](CC(=O)O)OC; X1 = C[C@@H](N*)[C@@H](O)c1ccccc1; NMeV = CN[C@H](C(=O)O)C(C)C
Assays:
[1] = test system: U-87 MG; assay: Antiproliferative activity against human U87 cells after 72 hrs by MTS assay; type: functional, cell-based, U-87MG ATCC
Summary of the method: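 U87 human glioblastoma cells (ATCC) kept in DMEM with 10% FCS and 1% glutamine at 37 °C, 5% CO2. Seeded at 2.5 × 10^3 cells/well, exposed after 24 h to compounds at 1 and 10 μM final for 72 h. […] added 2 h before reading absorbance at 490 nm. Percent cytotoxicity index (treated/control OD490 × 100) from three experiments.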

[2] = test system: A549; assay: Antiproliferative activity against human A549 cells after 72 hrs by MTS assay; type: functional, cell-based; details: A549, 72 h
Summary of the method: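 A549 human lung cancer cells (ATCC) grown in RPMI 1640 with 10% FCS and 1% glutamine at 37 °C, 5% CO2. Cells seeded at 2.5 × 10^3 per well and cultured 24 h, then treated at 1 and 10 μM final for 72 h. […] added for 2 h, absorbance read at 490 nm. Cytotoxicity index (OD490treated/OD490control × 100) taken from three experiments.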

SMILES | EC50 [1] | EC50 [2]
C/C(=C\Cc1cc(/C=C/c2cc(O)c3c(c2)OC(C)(C)[C@@H](O)C3)cc(O)c1O)CCC(O)C(C)(C)O (stereo partly drawn) | 500 nM | > 10000 nM
CC(C)=CCC/C(C)=C/Cc1cc(/C=C/c2cc(O)cc(Oc3ccc4c(c3)O[C@H](c3ccc(C/C=C(\C)CCC=C(C)C)c(O)c3O)[C@@H]4O)c2)cc(O)c1O | > 10000 nM | > 10000 nM
COc1cc(/C=C/c2cc(O)c(CC=C(C)C)c(O)c2)cc(C/C=C(\C)CCC=C(C)C)c1O | 7000 nM | > 10000 nM
CC(C)=CCC[C@]1(C)Oc2c(O)cc(/C=C/c3cc(O)c4c(c3)OC(C)(C)C(O)C4)cc2C[C@@H]1O (stereo partly drawn) | 450 nM | 240 nM
CC(C)=CCC/C(C)=C/CC/C(C)=C/Cc1c(O)cc(/C=C/c2ccc(O)c(O)c2)cc1O | 25 nM | > 10000 nM
CC(C)=CCc1c(O)cc(/C=C/c2cc(O)c(O)c(C/C=C(\C)CCC(O)C(C)(C)O)c2)cc1O (stereo not drawn) | 100 nM | > 10000 nM
CC(C)=CCc1c(O)cc(/C=C/c2cc(O)c3c(c2)C[C@@H]2C(C)(C)[C@H](O)C[C@H](O)[C@@]2(C)O3)cc1O | 50 nM | > 10000 nM
CC(C)=CCC/C(C)=C/Cc1cc(/C=C/c2cc(O)c3c(c2)OC(C)(C)[C@@H](O)C3)cc(O)c1O | 250 nM | 730 nM
CC[C@H](C)[C@@H]([C@@H](CC(=O)N1CCC[C@H]1[C@H](OC)[C@@H](C)C(=O)N[C@H](C)[C@@H](O)c1ccccc1)OC)N(C)C(=O)[C@@H](NC(=O)[C@@H](NC)C(C)C)C(C)C (H-[NMeV]V[Dil][Dolaproine]-X1) | 0.2 nM | 0.5 nM
CC(C)=CCC/C(C)=C/Cc1cc(/C=C/c2cc(O)c(CC=C(C)C)c(O)c2)cc(O)c1O [MAPPAIN] | 5400 nM | 7000 nM
COc1cc(/C=C/c2cc(O)c(CC=C(C)C)c(O)c2)cc2c1O[C@]1(C)C[C@@H](O)[C@@H](O)C(C)(C)[C@H]1C2 [SCHWEINFURTHIN E] | 200 nM | 260 nM
COc1cc(/C=C/c2cc(O)c(CC=C(C)C)c(O)c2)cc2c1O[C@]1(C)CC[C@@H](O)C(C)(C)[C@H]1C2 [SCHWEINFURTHIN F] | 240 nM | 1500 nM
CC(C)=CCc1c(O)cc(/C=C/c2cc(O)c3c(c2)C[C@@H]2C(C)(C)[C@H](O)CC[C@@]2(C)O3)cc1O [SCHWEINFURTHIN G] | 45 nM | 800 nM
CC(C)=CCc1c(O)cc(/C=C/c2cc(O)c3c(c2)C[C@@H]2C(C)(C)[C@H](O)[C@H](O)C[C@@]2(C)O3)cc1O [VEDELIANIN] | 30 nM | 190 nM
